# Rtt109 Vps75 – inhibitors of C. albicans Rtt109/Vps75 HAT, primary screen, biochemical, ThioGlo CoA-SH fluorescence, plate reader; Histone acetyltransferase RTT109 (Candida albicans (strain SC5314 / ATCC MYA-2876)), …; purified Rtt109/Vps75, 4 h; inhibition, % at 34.9 µM; actives 0.16% (n = 330,000); AID 540336, 2011;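 active = inhibition of at least 50% in every replicate; inconclusive = best replicate reaches 50% inhibition but some replicates fall short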
# GASC-1 inh – inhibitors of GASC-1 histone demethylase, primary screen, biochemical, fluorescence, DELFIA europium; Lysine-specific demethylase 4C (Homo sapiens), Q9H3R0; GST-JMJD2C(1-420) H3K9me3 demethylation; inhibition, % at 2.35 µM; actives 0.069% (n = 330,000); AID 2099, 2009;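 active = more than half of a compound's replicate wells show inhibition beyond 50%, single wells judged on their own value; inconclusive = some, but no more than half, of replicates pass 50% inhibition; inactive = no replicate passes 50% inhibition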;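 note: signal counts dimethyl H3K9 product captured on neutravidin plate; 0% = median of DMSO wells and 100% = 0.3 times that DMSO median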
# Target sequence (Q9H3R0 1-420 limits assumed): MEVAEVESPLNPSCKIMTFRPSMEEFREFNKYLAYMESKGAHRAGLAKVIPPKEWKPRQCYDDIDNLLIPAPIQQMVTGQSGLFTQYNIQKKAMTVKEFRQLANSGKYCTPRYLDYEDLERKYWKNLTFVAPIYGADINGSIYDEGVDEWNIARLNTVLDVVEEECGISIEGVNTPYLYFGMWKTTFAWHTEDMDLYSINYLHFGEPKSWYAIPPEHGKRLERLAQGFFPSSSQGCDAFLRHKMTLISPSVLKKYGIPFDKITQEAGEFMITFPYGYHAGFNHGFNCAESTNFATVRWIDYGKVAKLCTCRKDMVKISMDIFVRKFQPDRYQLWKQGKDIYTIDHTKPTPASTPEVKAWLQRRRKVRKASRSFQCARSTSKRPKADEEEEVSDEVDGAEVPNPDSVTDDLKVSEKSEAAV
# T cell HTS – modulators of CD8 T cell-vesicle binding, primary screen, mouse 2C CD8+ T cells, flow cytometry; 2C CD8+ T cell-vesicle binding; active compounds read low; response (vesicle binding), % at 7 µM; actives 0.068% (n = 330,000);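 active = response, share of CD8 T cells binding vesicles, and their 90th percentile fluorescence all below set limits, cut at about 80% in these data, passing the limit was not always enough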;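 note: values below 100% mean blocked vesicle binding to the CD8+ T cells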
#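 Test system: purified 2C TCR transgenic mouse naive CD8+ T cells. Probe or stimulus: QL9-peptide-loaded Drosophila micro-vesicles bearing Ld, ICAM-1 and B7-1. Incubation: binding step 1.5 h, 37 °C, antibody labelling 20 min, ice. Measured by: flow cytometry of vesicle-bound cells.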
# NR3A LBD binder – binders of NR3A ligand-binding domain, primary screen, biophysical, differential scanning fluorimetry, uHTS. NR3A LBD differential scanning fluorimetry, Tm shift; 0% = protein alone, 100% = glycine-bound protein. Tm shift relative to glycine control, % at 25 µM. actives 2.5% (n = 340,000);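 active = melting temperature shift of at least 10% of the positive control shift, at one fixed dose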
# Active calls of the source: *; i = inactive; ? = inconclusive; / = no result shown. In the library only some 2.8% were active in any assay of this set; here they are far more common.
SMILES,Rtt109 Vps75,GASC-1 inh,T cell HTS,NR3A LBD binder
S=c1nc[nH]c2c1[nH]c1ccc(Cl)cc12,-6.1,2.7,284.6,33.1*
O=C(Nc1csnn1)c1csnn1,4.1,1.5,745.3,15.0*
Cc1ccc(C(=O)NCC(=O)OCC(=O)Nc2cc(C)c(C)cc2[N+](=O)[O-])cc1,6.5,2.7,148.0,-1.8
COc1ccccc1-c1cn[nH]c1-c1ccc(OCc2ccccc2)cc1O,0.3,-20.2,109.0,6.9
CCOc1ccc(N(CC(=O)Nc2cccnc2)S(=O)(=O)c2ccc(C)cc2)cc1,-1.3,81.6,232.9,15.5*
Cc1nnc(N/N=C/c2cc(C)n(-c3ccc(F)cc3)c2C)n1N,15.7,4.1,417.2,11.9*
O=C(O)c1ccc(-c2nc3ccccc3[nH]2)cc1,13.9,-22.2,326.9,-2.9
COc1ccc(NC(=O)CN(C)C(=O)c2cc(C)on2)cc1,-3.4,-5.6,305.6,-0.9
CCNC(=S)Nc1ccc2ncoc2c1,-11.8,7.4,111.0,-0.1
Cc1ccsc1C(=O)Nc1ccc(OCc2ccccc2)cc1,-4.1,-6.7,340.3,18.3*
Cc1sc2ncnc(Nc3ccc(O)cc3)c2c1C,1.6,9.9,107.3,2.4
CCCCn1c(N)c(N(CCOC)C(=O)c2cc(S(=O)(=O)N3CCCCC3)ccc2C)c(=O)[nH]c1=O,0.3,-0.6,193.4,-1.9
Cc1ccc(N)c([N+](=O)[O-])c1,-3.3,0.0,381.1,1.6
Cn1nc(C(=O)Nc2ccc(-n3cnnn3)cc2)c2ccccc2c1=O,-3.5,1.1,160.1,-4.4
Cc1ccc(S(=O)(=O)N(C)CC(=O)NC2CC(C)(C)NC(C)(C)C2)cc1,-1.2,-9.6,412.5,-0.9
COc1ccc(Oc2ccc(/C=C/C(=O)c3ccc(O)cc3)cc2[N+](=O)[O-])cc1,0.1,1.7,210.3,20.5*
COC1OC2COC(c3ccccc3)OC2C(O)C1NC(=O)c1ccccc1 (stereo unspecified),6.3,/,/,1.0
Cc1cccnc1NC(=O)c1ccccc1-c1ccccc1C(=O)Nc1ncccc1C,13.3,-10.9,129.3,-1.0
CCn1c2ccccc2c2cc(/C=N/NC(=O)c3cc(O)cc(O)c3)ccc21,6.5,1.1,390.3,21.0*
CCC(=O)Nc1cc2c3c(c1)CCN3C(=O)CC2,5.0,2.6,154.8,11.3*
CN(C)c1ccc(NC(=O)Nc2csc3ccccc23)cc1,-3.4,-16.8,478.1,18.1*
O=C(N/N=C/c1ccncc1)c1ccc2c(c1)OCO2,-1.8,27.9,170.1,-4.2
Cc1ccccc1N(CC(=O)Nc1ccc(F)cc1)S(C)(=O)=O,0.4,7.4,224.7,0.1
Cc1ccccc1N=C1N=C(N)c2ccccc21,-0.9,59.5*,291.0,3.0
COc1cc(/C=N/NC(=O)c2cc(-c3cccs3)nc3ccccc23)ccc1O,0.9,-2.6,555.9,4.1
SMILES,Rtt109 Vps75,GASC-1 inh,T cell HTS,NR3A LBD binder
CC1=NN(c2ccc(F)cc2)C(=O)C1C(c1cccc(O)c1)c1c(C)[nH]n(-c2ccc(F)cc2)c1=O (stereo unspecified),1.8,5.0,428.4,6.4
COc1cccc(NC(=O)COC(=O)c2sccc2C)c1,-7.7,10.4,461.1,-0.6
COc1ccc(C(=O)Sc2nncc3ccccc23)cc1,2.0,-11.6,472.8,13.0*
COc1ccccc1NS(=O)(=O)c1cccc(NS(=O)(=O)c2ccc(Cl)c(C(=O)O)c2)c1,8.2,4.2,560.5,-2.5
Cc1ccc(NC(=O)CNc2cccc(S(=O)(=O)N3CCCCC3)c2)cc1F,/,54.9,i,-1.2
COc1ccc(/C=C2\Cc3ccccc3C2=O)cc1OC,-4.7,-11.9,151.2,13.3*
O=C(Nc1cccc(S(=O)(=O)N2CCOCC2)c1)c1cn(-c2ccccc2)nc1-c1ccc(F)cc1,-4.1,-0.6,402.7,22.1*
